Source: PubChem BioAssay
Hits are enriched below; roughly 2.6% of the tested compounds scored in any of these assays.
Platelet DG rel: platelet dense granule release activity. inhibition, %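 (compounds screened at 7.5 µM in platelet-rich plasma)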. 300,000 compounds, 0.22% hits. human platelet-rich plasma, SFLLRN dense granule ATP release, luminescence;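 active = mean replicate score, as percent of positive control, at or above 50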
TAAR1 ag: agonists of human TAAR1; CHO RD-HGA16 TAAR1, Fluo-8 calcium fluorescence; vehicle wells 0%, saturating PEA agonist 100%; activation, % at 3 µM; Q96RJ0; 360,000 compounds, 0.99% hits; AID 624467;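 active = activation above the mean activation of all test compounds in the run plus 3 SD, cut at about 38% in these data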
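Assay system: CHO-derived RD-HGA16 cells with stable Gα16 and human TAAR1; timing: 17-24 h seeding, 75 min 37 °C dye, 30 min RT; read-out: % activation from peak over basal fluorescence ratio, DMSO-to-PEA scaled; measured by: kinetic Fluo-8 calcium fluorescence; benchmarks: low control DMSO, high control PEA (EC100); doses: 3 µM single concentration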
TAAR1 antagonist: human TAAR1 antagonism | CHO RD-HGA16 TAAR1, Fluo-8 calcium fluorescence, antagonist | Q96RJ0 | inhibition, % at 3 µM | 360,000 compounds, 1.5% hits | AID 624466;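 active = inhibition above a per-plate cutoff, the mean inhibition of test compounds on that plate plus 3 SD, cut at about 49% in these data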;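 note: 0% = DMSO plus EC80 beta-PEA response and 100% = DMSO alone without agonist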
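Test system – hTAAR1-expressing CHO RD-HGA16 cells, Gα16-coupled · Reagent – β-PEA at EC80 concentration, post-compound challenge · Compound dosing – 3 µM, single point · Timing – 140 s kinetic read after compound, 140 s after agonist · Detection – Fluo-8 intracellular calcium dye fluorescence, real-time kinetic reads · Control set – DMSO and EC80 PEA controls · Repeats – n of 1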
VLA-4 inh: inhibition in a human VLA-4 binding assay; P13612; VLA-4 expressing cells, ligand binding flow cytometry; inhibition, % (about 7 µM as worked out from the volumes in the protocol); 330,000 compounds, 0.2% hits; AID 2557; in the data active = inhibition above about 50%
Target sequence (P13612 whole entry, looked up): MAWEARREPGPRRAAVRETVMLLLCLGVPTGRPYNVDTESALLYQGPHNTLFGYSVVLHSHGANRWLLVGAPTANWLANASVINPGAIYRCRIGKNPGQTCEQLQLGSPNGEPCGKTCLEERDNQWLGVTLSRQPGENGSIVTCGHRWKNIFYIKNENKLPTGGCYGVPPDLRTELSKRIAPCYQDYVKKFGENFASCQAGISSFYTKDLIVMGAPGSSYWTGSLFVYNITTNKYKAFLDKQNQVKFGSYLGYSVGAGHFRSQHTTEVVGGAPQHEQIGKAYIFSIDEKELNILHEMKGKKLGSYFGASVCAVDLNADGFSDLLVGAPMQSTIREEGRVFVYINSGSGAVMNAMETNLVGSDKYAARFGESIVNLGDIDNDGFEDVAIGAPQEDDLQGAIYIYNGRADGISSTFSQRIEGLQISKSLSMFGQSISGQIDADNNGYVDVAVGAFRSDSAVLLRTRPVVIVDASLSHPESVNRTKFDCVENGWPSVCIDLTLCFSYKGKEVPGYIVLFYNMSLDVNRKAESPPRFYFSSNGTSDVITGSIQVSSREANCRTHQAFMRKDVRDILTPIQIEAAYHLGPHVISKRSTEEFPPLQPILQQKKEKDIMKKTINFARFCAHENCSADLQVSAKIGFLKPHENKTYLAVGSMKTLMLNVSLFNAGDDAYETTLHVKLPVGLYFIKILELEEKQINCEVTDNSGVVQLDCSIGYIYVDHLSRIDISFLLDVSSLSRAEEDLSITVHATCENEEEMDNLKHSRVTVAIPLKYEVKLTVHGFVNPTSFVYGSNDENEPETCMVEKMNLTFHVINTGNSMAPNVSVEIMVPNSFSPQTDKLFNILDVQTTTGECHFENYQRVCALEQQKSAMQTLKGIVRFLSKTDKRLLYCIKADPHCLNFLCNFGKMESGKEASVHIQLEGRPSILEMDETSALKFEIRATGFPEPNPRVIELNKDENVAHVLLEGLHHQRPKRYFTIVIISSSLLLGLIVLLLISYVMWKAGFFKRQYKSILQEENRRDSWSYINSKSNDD
Rce1 inhib: inhibitors of yeast Ras-converting enzyme | Q03530 | yeast membranes, quenched prenylated peptide cleavage fluorescence | calls only | 290,000 compounds, 0.27% hits | AID 2563;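 active = fall in fluorescence gain of 50% or more versus controls, with final raw signal at or below 3038400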;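 note: plate controls were neutral control wells for no effect and wells lacking membranes for full effect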
nonsel antag count: counter-screen for TAAR1 antagonists: nonselective antagonists | shares compounds with TAAR1 antagonist | counterscreen cell line, calcium fluorescence, antagonist mode | inhibition, % at 3 µM | 2,400 compounds, 77% hits | AID 651780; in the data active = inhibition above about 22%;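 note: CHO-Ga16 host cells stimulated with ATP at an EC80 level; 0% = agonist EC80 plus vehicle and 100% = vehicle without agonist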
TAAR1 antag conf: confirmation of human TAAR1 antagonists | 2,400 compounds, 40% hits | TAAR1-expressing cells, fluorescence antagonist read-out | shares compounds with TAAR1 antagonist | inhibition, % at 3 µM | AID 651785; in the data active = inhibition above about 49%;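 note: CHO-Ga16 host cells challenged with agonist PEA near its EC80; 0% = agonist at EC80 plus vehicle and 100% = vehicle with no agonist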
Ga16 nonsel ag: counter-screen for TAAR1 antagonists: nonselective Ga16 agonists | shares compounds with TAAR1 antagonist | Ga16-expressing cells, calcium fluorescence, agonist counterscreen | activation, % at 3 µM | AID 651953 | 2,400 compounds, 18% hits; in the data active = activation above about 12%;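 note: 0% = vehicle wells and 100% = saturating stimulus response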
TAAR1 ag count: activates human TAAR1 in antagonist counter-screen; shares compounds with TAAR1 antagonist; hTAAR1 cell line, fluorescence activation, agonist mode; activation, % at 3 µM; 2,400 compounds, 2% hits; in the data active = activation above about 37%;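 note: CHO cells stably expressing TAAR1 with calcium dye readout; 0% = DMSO vehicle and 100% = full agonist response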
* marks the source's active call; other numbers are inactive results; i = inactive; . = not tested or not shown; + = active, no number.

SMILES	Platelet DG rel	TAAR1 ag	TAAR1 antagonist	VLA-4 inh	Rce1 inhib	nonsel antag count	TAAR1 antag conf	Ga16 nonsel ag	TAAR1 ag count
CN(c1ccccc1)S(=O)(=O)c1cc(C(=O)N2CCN(c3ccccn3)CC2)ccc1Cl	-1.1	7.4	59.5*	16.8	i	18.8	33.7	6.3	4.5
CC(C)(C)N1C(=O)c2ccc(C(=O)Nc3nccs3)cc2C1=O	-20.1	12.1	49.1*	14.7	i	13.2	37.0	5.7	2.3
CCC1(CC)NC(=O)N(CC(=O)OCC(=O)Nc2ccccc2[N+](=O)[O-])C1=O	-6.9	18.5	68.3*	0.7	i	23.2*	52.5*	11.7*	10.0
COc1cc(NC(=O)COc2ccccc2[N+](=O)[O-])ccc1NC(=O)c1cccs1	-3.1	3.0	-14.1	.	i	.	.	.	.
CCCC(C(=O)NC1=NCCS1)c1ccccc1 (stereo not drawn)	8.7	9.0	9.4	2.8	i	.	.	.	.
CC(=O)c1ccc(NS(=O)(=O)c2ccccc2)cc1	-2.1	1.9	10.4	-12.8	i	.	.	.	.
COc1ccccc1CNS(=O)(=O)CCNC1CC1	.	2.8	5.6	.	.	.	.	.	.
CCOc1ccc(CCN2C(=O)C3C4CCC(O4)C3C2=O)cc1OCC (stereo not drawn)	.	2.2	-12.0	18.5	.	.	.	.	.
COC(=O)C1=C(C)N(C)C(=NCc2cccc(C(F)(F)F)c2)NC1c1ccc(C(F)(F)F)cc1 (stereo not drawn)	.	26.7	50.9*	.	.	32.5*	40.4	12.8*	26.1
O=S(=O)(c1cccc(F)c1)N1CCN(c2nc(-c3cccnc3)nc3ccccc23)CC1	.	21.0	61.1*	-23.9	.	24.1*	54.4*	8.5	11.4
CCOC(=O)CCCSc1nnc(CCCCCN2C(=O)c3cccc4cccc(c34)C2=O)o1	-7.7	5.8	57.8*	6.0	i	37.0*	48.2	7.6	3.6
Cc1ccc(OCC(=O)Nc2cccc(-c3nnc(-c4ccccc4)o3)c2)cc1	5.9	15.0	68.7*	13.9	i	35.4*	64.8*	7.1	3.9
Cc1ccc(S(=O)(=O)N2CCC(C(=O)OCC(=O)N3CC(C)CC(C)C3)CC2)cc1C (stereo not drawn)	13.3	-1.2	-27.2	-15.0	i	.	.	.	.
O=C(CCC(=O)Nc1ccc(Br)cc1)N/N=C/c1ccc(F)cc1	-6.0	18.4	5.3	12.4	i	.	.	.	.
COc1cccc(-c2cnc3c(NC(C)=O)cc(-c4ccsc4)cn23)c1	.	6.5	73.4*	.	.	41.0*	66.4*	13.5*	12.0
CCN1CCN(Cc2ccc(NC(=O)c3ccc(C)c(NC(=O)C(=O)c4c[nH]c5ccccc45)c3)cc2C(F)(F)F)CC1	-0.8	20.7	78.5*	15.7	i	45.8*	47.1	10.6	10.3
COc1ccc(C2CC(=O)C(c3ccccc3OC)=CN2Cc2ccccc2)cc1 (stereo not drawn)	.	6.1	56.3*	.	.	20.9	36.6	4.9	5.1
CC(=O)Nc1ccc(SCC(=O)c2c(N)n(Cc3ccccc3)c(=O)n(C)c2=O)cc1	1.8	20.1	77.0*	-10.9	i	29.7*	44.2	13.1*	13.5
Cc1nc(N2CCN(Cc3ccc4c(c3)OCO4)CC2)c2oc3ccccc3c2n1	.	-0.2	72.1*	.	.	15.3	5.5	-1.2	-1.6
COc1cccc2cc(C(C)N(CCCN3CCOCC3)C(=S)Nc3cc(C)ccc3C)oc12 (stereo not drawn)	-2.3	-2.5	-30.5	3.4	i	.	.	.	.
COc1cc(NC(=O)CSc2nnnn2C2CCCC2)cc(OC)c1	-1.6	0.6	5.8	-3.8	i	.	.	.	.
Cc1[nH]c(C)c(S(=O)(=O)N2CCN(c3ccccc3F)CC2)c1C(=O)N1CCCC1	-45.6	3.2	-22.0	21.4	i	.	.	.	.
CC1(C)CC[C@]2(C(=O)O[C@@H]3O[C@H](CO)[C@@H](O)[C@H](O)[C@H]3O)CC[C@]3(C)C(=CCC4[C@@]5(C)CC[C@H](O[C@@H]6O[C@H](C(=O)O)[C@@H](O[C@H]7OC[C@@H](O)[C@@H](O)[C@@H]7O)[C@H](O)[C@H]6O)C(C)(C)C5CC[C@]43C)[C@@H]2C1 (stereo partly drawn)	.	7.7	-7.5	0.5	.	.	.	.	.
O=[N+]([O-])c1ccc(N/N=C/c2ccccc2O)cc1	-4.8	37.1	79.4*	-18.6	i	27.5*	84.4*	9.2	51.5*
Cc1nn(CCc2nn[nH]n2)c2nc(-c3ccc(C4CCCCC4)cc3)cc(C(F)(F)F)c12	-16.1	7.8	79.7*	13.5	i	89.3*	68.5*	5.5	2.8
SMILES	Platelet DG rel	TAAR1 ag	TAAR1 antagonist	VLA-4 inh	Rce1 inhib	nonsel antag count	TAAR1 antag conf	Ga16 nonsel ag	TAAR1 ag count
Nc1ccc(C#Cc2ccc3oc4ccccc4c(=O)c3c2)cc1	0.7	10.1	68.1*	-6.8	i	19.4	22.9	3.3	4.0
COc1ccc(Br)cc1/C=C/C(=O)Nc1c(C)cccc1C	-0.4	-0.2	-5.3	.	i	.	.	.	.
CCOc1ccc(N2CC(C(=O)NCCN3C(=O)S/C(=C/c4cccnc4)C3=O)CC2=O)cc1 (stereo not drawn)	.	-0.1	-13.2	.	.	.	.	.	.
Brc1ccc2nc(-c3ccc(CN4CCC5(CC4)CNc4ccccc45)cc3)c(-c3ccccc3)nc2c1	.	5.0	49.4*	.	.	26.5*	39.4	2.7	5.1
CC(C)(CNC(=O)c1ccccc1F)CNC(=O)c1ccccc1F	-3.0	0.2	-9.5	0.2	i	.	.	.	.
CC1CCCN(CCOc2ccc(Br)cc2)C1 (stereo not drawn)	-8.0	13.9	-14.6	5.0	i	.	.	.	.
O=C(NCC1CCCO1)C(c1ccc(F)cc1)N(C(=O)Cn1nnc(-c2ccc(F)cc2)n1)c1cccc(O)c1 (stereo not drawn)	10.8	15.7	82.6*	-20.2	i	35.5*	55.1*	10.9	13.4
COc1cc2c(cc1OC)/C(=C/C(=O)c1cccc([N+](=O)[O-])c1)NCC2	3.3	5.4	49.5*	-9.1	i	25.5*	29.4	4.6	-0.1
Cc1ccc(C(=O)OCC(=O)Nc2nc(-c3ccccc3)cs2)cc1NC(=O)c1ccco1	1.4	16.3	83.1*	-6.3	i	37.0*	53.9*	8.7	6.9
Cc1ccc(-c2c(NCCc3ccccc3)c(=O)c2=O)cc1	10.1	1.9	-4.8	4.7	i	.	.	.	.
COC(=O)c1cccc(S(=O)(=O)N(Cc2ccco2)Cc2cc3ccc(OC)cc3[nH]c2=O)c1	12.0	21.0	56.6*	7.9	i	33.5*	57.2*	10.3	6.5
